Data as given in ChEMBL document CHEMBL1926573, “Synthesis, antiproliferative activity and genotoxicity of novel anthracene-containing aminophosphonates and a new anthracene-derived Schiff base” (Bioorg Med Chem, 2012).
Values after ≈ are worked out from the molar mass of the structure shown. Active and inactive are the calls of the source. No cut-off for these calls is given here.

Columns and labels:
HepG2 = assay: Cytotoxicity against human HepG2 cells after 24 hrs by MTT assay; assay type: functional, cell-based; conditions: HepG2, 24 h
Method in brief: (§1)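 Human tumor lines were grown in RPMI 1640 (MCF-7, HBL-100) or high-glucose DMEM (others) with 10% FCS at 37.5 °C and 5% CO2. Cells were seeded at 1×10^4/well, allowed to adhere 24 h, then exposed 24 h to 1–0.0681 mg/ml (1.47-fold dilutions) from DMSO stock diluted in PBS, with DMSO ≤1%. Doxorubicin was the reference. MTT-formazan was read at 580 nm. IC50 by non-linear regression; mean ± SD of three experiments.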

Bone marrow cell [1] = assay: Induction of clastogenic effect in ICR mouse bone marrow cells assessed as chromosomal aberration at 100 mg/kg, ip after 24 hrs; assay type: functional; conditions: route intraperitoneal
Method in brief: (§2)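 ICR mice (male and female, 20 ± 1.5 g; 4 males + 4 females per treated group, 10 per control group) given compound ip at 10 or 100 mg/kg; mitomycin C 3.5 mg/kg positive control, 0.9% saline negative control. Colchicine 0.4 mg/kg ip 1 h before femoral marrow harvest at 24 or 48 h. Cells put in 0.075 M KCl (37 °C, 20 min), fixed in methanol–acetic acid 3:1, stained with Giemsa. ≥50 metaphases scored per animal. Mitotic index counted in 1500 cells per animal. Group mean ± SEM, Student's t-test.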

Bone marrow cell [2] = assay: Induction of clastogenic effect in ICR mouse bone marrow cells assessed as chromosomal aberration at 10 mg/kg, ip after 48 hrs; assay type: functional; conditions: route intraperitoneal; method in brief: as §2
Bone marrow cell [3] = assay: Antiproliferative activity in ICR mouse bone marrow cells assessed as inhibition of cell division at 10 to 100 mg/kg, ip measured after 48 hrs; assay type: functional, organism-based; method in brief: as §2
HeLa = assay: Cytotoxicity against human HeLa cells after 24 hrs by MTT assay; assay type: functional, cell-based; method in brief: as §1
Bone marrow cell [4] = assay: Induction of mitosis in ICR mouse bone marrow cells assessed as mitotic index at 10 mg/kg, ip after 48 hrs; assay type: functional; conditions: route intraperitoneal; method in brief: as §2
MDA-MB-231 = assay: Cytotoxicity against human MDA-MB-231 cells after 24 hrs by MTT assay; assay type: functional, cell-based; conditions: MDA-MB-231, 24 h; method in brief: as §1
647-V = assay: Cytotoxicity against human 647V cells after 24 hrs by MTT assay; assay type: functional, cell-based; method in brief: as §1
Bone marrow cell [5] = assay: Induction of mitosis in ICR mouse bone marrow cells assessed as mitotic index at 10 mg/kg, ip after 24 hrs; assay type: functional; conditions: route intraperitoneal; method in brief: as §2
MCF7 = assay: Cytotoxicity against human MCF7 cells after 24 hrs by MTT assay; assay type: functional, cell-based; conditions: MCF7, 24 h; method in brief: as §1
HT-29 = assay: Cytotoxicity against human HT-29 cells after 24 hrs by MTT assay; assay type: functional, cell-based; conditions: HT-29, 24 h; method in brief: as §1
Bone marrow cell [6] = assay: Induction of mitosis in ICR mouse bone marrow cells assessed as mitotic index at 100 mg/kg, ip after 48 hrs; assay type: functional; conditions: route intraperitoneal; method in brief: as §2
Bone marrow cell [7] = assay: Induction of clastogenic effect in ICR mouse bone marrow cells assessed as chromosomal aberration at 10 mg/kg, ip after 24 hrs; assay type: functional; conditions: route intraperitoneal; method in brief: as §2
Bone marrow cell [8] = assay: Induction of clastogenic effect in ICR mouse bone marrow cells assessed as chromosomal aberration at 100 mg/kg, ip after 48 hrs; assay type: functional; conditions: route intraperitoneal; method in brief: as §2
HBL-100 [9] = assay: Cytotoxicity against human HBL100 cells after 24 hrs by MTT assay; assay type: functional, cell-based; conditions: HBL-100, 24 h; method in brief: as §1
Bone marrow cell [10] = assay: Induction of mitosis in ICR mouse bone marrow cells assessed as mitotic index at 100 mg/kg, ip after 24 hrs; assay type: functional; conditions: route intraperitoneal; method in brief: as §2
Bone marrow cell [11] = assay: Induction of clastogenic effect in ICR mouse bone marrow cells assessed as rearrangement in centromere to centromeric fusion at 3.5 mg/kg, ip after 24 hrs; assay type: functional; conditions: route intraperitoneal; method in brief: as §2
Bone marrow cell [12] = assay: Induction of mitosis in ICR mouse bone marrow cells assessed as mitotic index at 3.5 mg/kg, ip after 24 hrs; assay type: functional; conditions: route intraperitoneal; method in brief: as §2
Bone marrow cell [13] = assay: Induction of mitosis in ICR mouse bone marrow cells assessed as mitotic index at 3.5 mg/kg, ip after 48 hrs; assay type: functional; conditions: route intraperitoneal; method in brief: as §2
Bone marrow cell [14] = assay: Induction of clastogenic effect in ICR mouse bone marrow cells assessed as chromosomal breaks and fragmentation at 3.5 mg/kg, ip after 24 hrs; assay type: functional; conditions: route intraperitoneal; method in brief: as §2
Bone marrow cell [15] = assay: Induction of clastogenic effect in ICR mouse bone marrow cells assessed as chromosomal aberration at 3.5 mg/kg, ip after 48 hrs; assay type: functional; conditions: route intraperitoneal; method in brief: as §2
Bone marrow cell [16] = assay: Induction of clastogenic effect in ICR mouse bone marrow cells assessed as chromosomal aberration at 3.5 mg/kg, ip after 24 hrs; assay type: functional; conditions: route intraperitoneal; method in brief: as §2
HBL-100 [17] = assay: Ratio of Doxorubicin IC50 to compound IC50 for human HBL100 cells after 24 hrs by MTT assay; assay type: functional
Bone marrow cell [18] = assay: Induction of clastogenic effect in ICR mouse bone marrow cells assessed as rearrangement in centromere to centromeric fusion at 10 to 100 mg/kg, ip; assay type: functional; conditions: dose mg/kg 10-100; route intraperitoneal; method in brief: as §2
[19] = Drug uptake in cytoplasm of human HBL100 cells at non-toxic concentration after 24 hrs by fluorescent microscopic analysis; assay type: ADME, cell-based; conditions: hbl-100, 24 h
Method in brief: (§3)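 HBL-100 cells were seeded at 1×10^5/ml on diagnostic slides, adhered overnight (37.5 °C, 5% CO2), and exposed 24 h to non-toxic concentrations. Intrinsic anthracene fluorescence was imaged by fluorescence microscopy to locate subcellular distribution.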

Bone marrow cell [20] = assay: Induction of clastogenic effect in ICR mouse bone marrow cells assessed as chromosomal breaks and fragmentation at 10 to 100 mg/kg, ip; assay type: functional; conditions: dose mg/kg 10-100; route intraperitoneal; method in brief: as §2
[21] = Drug uptake in nuclei of human HBL100 cells at non-toxic concentration after 24 hrs by fluorescent microscopic analysis; assay type: ADME, cell-based, Nucleus; conditions: hbl-100, 24 h; method in brief: as §3
[22] = Drug uptake in nuclear membrane of human HBL100 cells at non-toxic concentration after 24 hrs by fluorescent microscopic analysis; assay type: ADME, cell membranes; conditions: hbl-100, 24 h; method in brief: as §3

Row | SMILES | IC50 (HepG2) | Activity (Bone marrow cell [1]) | Activity (Bone marrow cell [2]) | IC50 (HeLa) | Activity (Bone marrow cell [4]) | IC50 (MDA-MB-231) | IC50 (647-V) | Activity (Bone marrow cell [5]) | IC50 (MCF7) | IC50 (HT-29) | Activity (Bone marrow cell [6]) | Activity (Bone marrow cell [7]) | Activity (Bone marrow cell [8]) | IC50 (HBL-100 [9]) | Activity (Bone marrow cell [10]) | other results
1 | COP(=O)(OC)C(Nc1ccc(C)cc1)c1c2ccccc2cc2ccccc12 (configuration not stated) | 830 µg/mL (≈ 2050 µM) | 5.5% | 4.75% | > 2000 µg/mL | 15.6 ‰ | 880 µg/mL (≈ 2170 µM) | 600 µg/mL (≈ 1480 µM) | 12.6 ‰ | 450 µg/mL (≈ 1110 µM) | > 2000 µg/mL | 14.1 ‰ | 4% | 6% | 20 µg/mL (≈ 49.3 µM) | 12 ‰ | Activity (Bone marrow cell [3]): inactive
2 | CO[C@@]12[C@H](COC(N)=O)C3=C(C(=O)C(C)=C(N)C3=O)N1C[C@@H]1N[C@@H]12 [MITOMYCIN] |  |  |  |  |  |  |  |  |  |  |  |  |  |  |  | Activity (Bone marrow cell [11]): 24.9%; Activity (Bone marrow cell [12]): 5.49 ‰; Activity (Bone marrow cell [13]): 7.29 ‰; Activity (Bone marrow cell [14]): 75.1%; Activity (Bone marrow cell [15]): 15.8%; Activity (Bone marrow cell [16]): 30.5%
3 | CCOP(=O)(OCC)C(NCc1ccco1)c1c2ccccc2cc2ccccc12 (configuration not stated) | 110 µg/mL (≈ 260 µM) |  | 4.75% | 120 µg/mL (≈ 283 µM) | 10.1 ‰ | 70 µg/mL (≈ 165 µM) | 70 µg/mL (≈ 165 µM) | 15.1 ‰ | 100 µg/mL (≈ 236 µM) | 110 µg/mL (≈ 260 µM) |  | 6.25% |  | 70 µg/mL (≈ 165 µM) |  | Ratio IC50 (HBL-100 [17]): 2
4 | C(=N\Cc1ccco1)/c1c2ccccc2cc2ccccc12 | 120 µg/mL (≈ 421 µM) | 5.5% | 4.43% | 360 µg/mL (≈ 1260 µM) | 10.2 ‰ | 450 µg/mL (≈ 1580 µM) | 80 µg/mL (≈ 280 µM) | 11.3 ‰ | 260 µg/mL (≈ 911 µM) | 200 µg/mL (≈ 701 µM) | 15.2 ‰ | 4.75% | 5.5% | 460 µg/mL (≈ 1610 µM) | 12.4 ‰ | Activity (Bone marrow cell [3]): inactive
5 | Cc1ccc(/N=C/c2c3ccccc3cc3ccccc23)cc1 | 180 µg/mL (≈ 609 µM) | 6.57% | 5% | 170 µg/mL (≈ 576 µM) | 8.45 ‰ | 120 µg/mL (≈ 406 µM) | 130 µg/mL (≈ 440 µM) | 12.6 ‰ | 450 µg/mL (≈ 1520 µM) | 80 µg/mL (≈ 271 µM) | 11.7 ‰ | 5.25% | 6.5% | 310 µg/mL (≈ 1050 µM) | 10.7 ‰ | Activity (Bone marrow cell [18]): 62.17%; Drug uptake [19]: Active; Activity (Bone marrow cell [20]): 35.6%
6 | COc1cccc2c1C(=O)c1c(O)c3c(c(O)c1C2=O)C[C@@](O)(C(=O)CO)C[C@@H]3O[C@H]1C[C@H](N)[C@H](O)[C@H](C)O1.Cl [DOXORUBICIN HYDROCHLORIDE] | < 68 µg/mL |  |  | < 68 µg/mL |  | < 68 µg/mL | < 68 µg/mL |  | < 68 µg/mL | 580 µg/mL |  |  |  | 140 µg/mL |  | 
7 | CCOP(=O)(OCC)C(Nc1ccc(C)cc1)c1c2ccccc2cc2ccccc12 (configuration not stated) | > 2000 µg/mL | 8.5% | 6% | 1940 µg/mL (≈ 4480 µM) | 11.9 ‰ | > 2000 µg/mL | > 2000 µg/mL | 13.4 ‰ | > 2000 µg/mL | > 2000 µg/mL | 11.8 ‰ | 4.75% | 8% | 730 µg/mL (≈ 1680 µM) | 16.1 ‰ | Drug uptake [21]: Active; Drug uptake [22]: Active
